This note sets out measurements from ChEMBL document CHEMBL5649170, “Sustained microglial depletion with CSF1R inhibitor impairs parenchymal plaque development in an Alzheimer's disease model” (Nat Commun, 2019).

The term IC50 denotes the concentration needed to halve the response being measured. A high value points to weaker potency in that assay. As a reminder, the clearance is the volume of plasma or blood freed of the substance per unit of time. The AUC(0-inf) is the area under the concentration-time curve extrapolated to infinity.

Calls of active or inactive are those of the source. The rule behind the calls is not given here. A value given as a limit tells only on which side of the number the result lay.

Series [1] is described as follows: Drug concentration in 5XFAD mouse plasma at 600 ppm administered as rodent chow starting from 1.5 months and measured after 5 months. The format is ADME, cell-free. As to conditions: route po, time 3.5 months. In outline: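 WT or 5xFAD mice were fed PLX3397 in AIN-76A chow at 600 ppm or 75 ppm from 1.5 to 5 months of age. Terminal brain and plasma drug concentrations were determined at study end.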

The subject of series [2] is Mus musculus. Nature of the series: Prevention of immune pathway related gene upregulation in 5XFAD mouse hippocampus assessed as percent change in Reads Per kilo base per Million mapped reads at 1200 ppm administered as rodent chow starting from 1.5 months and measured after 7 months by GO enrichment analysis. The format is functional, tissue-based. Conditions: route po, time 5.5 months.

A short description of series [3]: Effect on Clec7a gene expression in wild type mouse hippocampus at 1200 ppm administered as rodent chow starting from 1.5 months and measured after 7 months by RNA-Seq analysis (reference value: 0.034 to 0.503 RPKM). The format is functional. As to conditions: route po, time 5.5 months, 4015 h. The method, boiled down: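 WT and 5xFAD mice were treated with 1200 ppm PLX5622 chow or control chow from 1.5 to 7 months of age. Brains were microdissected into cortex, hippocampus and thalamus, and RNA was extracted from tissue powder. Whole-transcriptome RNA-Seq libraries were sequenced, with n = 4 per group per region (48 samples).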

For series [4], the target named is Protein kinase C zeta type (Homo sapiens, UniProt Q05513). The experiment in a line: Inhibition of PRKCZ (unknown origin).
Series [5] can be described thus: Volume of distribution at steady state in dog at 1.00 mg/kg, iv administered as single dose. The format is ADME, organism-based, Canis lupus familiaris. As to conditions: in vivo, read-out: Vdss.
In series [6] the target is Serine/threonine-protein kinase PAK 3 (Homo sapiens, UniProt O75914). Nature of the series: Inhibition of PAK3 (unknown origin).
A short description of series [7]: Clearance in male rat at 1.13 mg/kg, iv administered as single dose. Conditions: in vivo. The format is ADME, organism-based.
Series [8] concerns the target Receptor-type tyrosine-protein kinase FLT3 (Homo sapiens, UniProt P36888). Nature of the series: Inhibition of FLT3 (unknown origin).
For series [9], the target named is T1, Macrophage colony-stimulating factor 1 receptor (Mus musculus) (UniProt P09581).
T1 sequence (whole entry): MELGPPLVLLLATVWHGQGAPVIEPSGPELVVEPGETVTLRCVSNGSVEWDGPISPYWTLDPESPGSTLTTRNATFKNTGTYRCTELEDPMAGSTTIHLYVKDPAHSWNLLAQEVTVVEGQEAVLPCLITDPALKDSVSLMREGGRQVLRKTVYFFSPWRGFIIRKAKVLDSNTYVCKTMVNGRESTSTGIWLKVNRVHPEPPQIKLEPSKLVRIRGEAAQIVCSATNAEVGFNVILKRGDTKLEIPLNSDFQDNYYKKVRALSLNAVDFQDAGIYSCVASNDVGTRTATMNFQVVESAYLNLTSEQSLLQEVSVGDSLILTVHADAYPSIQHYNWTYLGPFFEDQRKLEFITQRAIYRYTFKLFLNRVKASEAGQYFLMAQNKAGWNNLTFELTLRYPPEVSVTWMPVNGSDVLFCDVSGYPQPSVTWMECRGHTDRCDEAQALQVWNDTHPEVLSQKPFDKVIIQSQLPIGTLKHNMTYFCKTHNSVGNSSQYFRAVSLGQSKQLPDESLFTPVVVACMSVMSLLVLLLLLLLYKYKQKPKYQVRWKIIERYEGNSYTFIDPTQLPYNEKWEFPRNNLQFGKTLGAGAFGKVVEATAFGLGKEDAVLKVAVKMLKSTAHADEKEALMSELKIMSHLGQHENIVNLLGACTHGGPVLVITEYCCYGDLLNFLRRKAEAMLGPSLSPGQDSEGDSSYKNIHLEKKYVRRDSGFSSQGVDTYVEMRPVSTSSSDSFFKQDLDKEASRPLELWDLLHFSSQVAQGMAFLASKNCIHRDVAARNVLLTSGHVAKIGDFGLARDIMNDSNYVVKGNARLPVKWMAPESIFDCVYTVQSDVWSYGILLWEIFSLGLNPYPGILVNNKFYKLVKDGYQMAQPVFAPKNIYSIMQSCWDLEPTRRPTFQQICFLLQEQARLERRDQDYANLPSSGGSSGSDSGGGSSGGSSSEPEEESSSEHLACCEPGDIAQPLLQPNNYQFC
Nature of the series: In vivo inhibition of CSF1R in wildtype mouse assessed as number of GFAP positive cell per FOV in somatosensory cortex at 1200 ppm administered as rodent chow for 10 to 24 weeks by immunolabelling based confocal microscopic analysis (reference value: 4 to 34). The format is functional. Conditions: route po, time 10-24 weeks.

The target in series [10] is Tyrosine-protein kinase FRK (Homo sapiens, UniProt P42685). Nature of the series: Inhibition of FRK (unknown origin).
The target of series [11] is Protein-tyrosine kinase 2-beta (Homo sapiens, UniProt Q14289). The experiment in a line: Inhibition of PTK2B (unknown origin).
Series [12] is described as follows: AUC (0 to infinity) in dog at 45 mg/kg, po administered as single dose via gavage. The format is ADME, organism-based, Canis lupus familiaris. As to conditions: in vivo.
Series [13] concerns Mus musculus. The experiment in a line: Effect on APP processing pathway in 5XFAD mouse assessed as C99 protein signal intensity in cortex at 1200 ppm administered as rodent starting from 1.5 months and measured after 7 months (reference value: 49.412 to 179.884 %). The format is functional. As to conditions: route po, time 5.5 months, 4015 h.
Series [14] has as its target Serine/threonine-protein kinase 25 (Homo sapiens, UniProt O00506). The experiment in a line: Inhibition of STK25 (unknown origin).
The target in another series is CDK9/cyclin T1 (Homo sapiens, UniProt P50750). The experiment in a line: Inhibition of CDK9/CyclinT1 (unknown origin). The format is protein-complex assay.
Series [15] deals with Serine/threonine-protein kinase PAK 4 (Homo sapiens, UniProt O96013). Nature of the series: Inhibition of PAK4 (unknown origin).
The target of series [16] is MAP/microtubule affinity-regulating kinase 4 (Homo sapiens, UniProt Q96L34). Nature of the series: Inhibition of MARK4 (unknown origin).
Series [17] addresses T1, Macrophage colony-stimulating factor 1 receptor (Mus musculus). The experiment in a line: In vivo inhibition of CSF1R in wildtype mouse assessed as number of Iba1 positive cells per FOV in subiculum at 1200 ppm administered as rodent chow starting from 1.5 months and measured after 7 months by immunolabeling based confocal microscopic analysis (reference value: 482 to 1085). The format is functional. Conditions: route po, time 5.5 months.

For series [18], the system named is Mus musculus. The experiment in a line: Prevention of Tgfb1 gene upregulation in 5XFAD mouse hippocampus at 1200 ppm administered as rodent chow starting from 1.5 months and measured after 7 months by Nanostring analysis. The format is functional, tissue-based. As to conditions: route po, time 5.5 months.
In series [19] the target is Casein kinase II subunit alpha (Homo sapiens, UniProt P68400). The experiment in a line: Inhibition of CSNK2A1 (unknown origin).
For series [20], the system named is Mus musculus. Nature of the series: Antialzheimer activity in 5XFAD mouse assessed as average plaque volume in somatosensory cortex at 1200 ppm administered as rodent chow starting from 1.5 months and measured after 7 months by Thio-S staining based confocal microscopic analysis (reference value: 711.144 to 2878.724 microm3). Conditions: route po, time 5.5 months, 4015 h. The format is functional.

For series [21], the system named is Mus musculus. The experiment in a line: Effect on APP processing pathway in wildtype mouse assessed as C83 protein signal intensity in cortex at 1200 ppm administered as rodent starting from 1.5 months and measured after 7 months (reference value: 2.769 to 56.642 %). The format is functional. Conditions: route po, time 5.5 months, 4015 h.
Another series concerns the target Ephrin type-A receptor 2 (Homo sapiens, UniProt P29317). The experiment in a line: Inhibition of EPHA2 (unknown origin).
Series [22] addresses MAP kinase-activated protein kinase 5 (Homo sapiens, UniProt Q8IW41). The experiment in a line: Inhibition of MAPKAPK5 (unknown origin).

MAP kinase-activated protein kinase 5, sequence (Q8IW41 whole entry): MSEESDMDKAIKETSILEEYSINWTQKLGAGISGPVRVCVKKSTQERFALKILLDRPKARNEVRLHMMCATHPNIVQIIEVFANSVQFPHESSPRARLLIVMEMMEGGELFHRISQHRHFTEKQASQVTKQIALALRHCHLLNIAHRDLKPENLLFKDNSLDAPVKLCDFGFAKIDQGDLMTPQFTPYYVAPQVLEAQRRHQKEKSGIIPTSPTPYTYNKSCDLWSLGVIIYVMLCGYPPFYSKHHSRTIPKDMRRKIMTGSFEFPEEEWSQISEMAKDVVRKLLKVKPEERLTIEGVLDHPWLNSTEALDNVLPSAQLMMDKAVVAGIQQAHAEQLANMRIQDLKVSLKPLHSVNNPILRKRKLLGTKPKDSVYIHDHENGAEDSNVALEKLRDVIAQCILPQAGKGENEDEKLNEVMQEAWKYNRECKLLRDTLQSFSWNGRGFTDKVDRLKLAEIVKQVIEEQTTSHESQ
Receptor-type tyrosine-protein kinase FLT3, sequence (P36888 whole entry): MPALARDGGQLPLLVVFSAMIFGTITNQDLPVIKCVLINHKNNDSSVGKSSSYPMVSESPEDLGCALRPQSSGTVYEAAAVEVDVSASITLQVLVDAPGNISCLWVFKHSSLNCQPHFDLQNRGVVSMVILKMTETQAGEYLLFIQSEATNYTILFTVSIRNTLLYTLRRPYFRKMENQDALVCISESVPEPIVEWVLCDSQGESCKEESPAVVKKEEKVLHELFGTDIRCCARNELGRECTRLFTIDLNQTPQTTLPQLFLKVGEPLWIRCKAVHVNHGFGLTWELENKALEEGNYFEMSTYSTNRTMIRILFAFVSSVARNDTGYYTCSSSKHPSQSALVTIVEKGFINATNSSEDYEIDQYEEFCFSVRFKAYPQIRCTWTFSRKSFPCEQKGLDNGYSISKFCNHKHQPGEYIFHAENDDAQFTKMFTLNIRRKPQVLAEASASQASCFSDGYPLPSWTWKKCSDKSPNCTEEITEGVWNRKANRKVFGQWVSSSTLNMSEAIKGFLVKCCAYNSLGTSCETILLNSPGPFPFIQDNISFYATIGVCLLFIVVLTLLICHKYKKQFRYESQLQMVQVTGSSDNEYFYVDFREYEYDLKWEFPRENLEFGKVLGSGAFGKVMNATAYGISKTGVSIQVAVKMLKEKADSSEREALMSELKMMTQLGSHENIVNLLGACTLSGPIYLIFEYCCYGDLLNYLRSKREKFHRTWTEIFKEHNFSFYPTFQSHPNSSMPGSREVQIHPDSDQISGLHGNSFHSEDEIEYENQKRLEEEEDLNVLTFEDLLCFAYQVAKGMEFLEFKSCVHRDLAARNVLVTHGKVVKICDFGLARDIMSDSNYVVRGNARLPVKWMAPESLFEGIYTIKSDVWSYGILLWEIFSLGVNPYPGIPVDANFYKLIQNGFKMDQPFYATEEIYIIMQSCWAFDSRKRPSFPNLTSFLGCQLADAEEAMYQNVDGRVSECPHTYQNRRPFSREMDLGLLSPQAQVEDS
Protein kinase C zeta type, sequence (Q05513 whole entry): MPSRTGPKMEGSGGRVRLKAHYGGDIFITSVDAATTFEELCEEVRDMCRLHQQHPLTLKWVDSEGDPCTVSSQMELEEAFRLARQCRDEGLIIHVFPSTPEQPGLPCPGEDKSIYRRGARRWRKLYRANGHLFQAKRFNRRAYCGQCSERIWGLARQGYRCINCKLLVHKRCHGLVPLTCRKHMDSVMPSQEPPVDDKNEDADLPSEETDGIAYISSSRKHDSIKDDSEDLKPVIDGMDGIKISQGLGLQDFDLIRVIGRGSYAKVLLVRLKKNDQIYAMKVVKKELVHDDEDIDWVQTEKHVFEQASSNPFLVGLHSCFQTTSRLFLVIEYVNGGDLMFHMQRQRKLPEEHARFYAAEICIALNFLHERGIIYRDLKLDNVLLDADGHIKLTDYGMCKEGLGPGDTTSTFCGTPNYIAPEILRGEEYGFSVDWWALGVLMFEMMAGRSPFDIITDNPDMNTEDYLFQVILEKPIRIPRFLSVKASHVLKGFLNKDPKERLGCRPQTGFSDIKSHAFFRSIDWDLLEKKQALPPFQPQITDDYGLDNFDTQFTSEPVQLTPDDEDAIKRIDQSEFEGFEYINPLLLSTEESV
Casein kinase II subunit alpha, sequence (P68400 whole entry): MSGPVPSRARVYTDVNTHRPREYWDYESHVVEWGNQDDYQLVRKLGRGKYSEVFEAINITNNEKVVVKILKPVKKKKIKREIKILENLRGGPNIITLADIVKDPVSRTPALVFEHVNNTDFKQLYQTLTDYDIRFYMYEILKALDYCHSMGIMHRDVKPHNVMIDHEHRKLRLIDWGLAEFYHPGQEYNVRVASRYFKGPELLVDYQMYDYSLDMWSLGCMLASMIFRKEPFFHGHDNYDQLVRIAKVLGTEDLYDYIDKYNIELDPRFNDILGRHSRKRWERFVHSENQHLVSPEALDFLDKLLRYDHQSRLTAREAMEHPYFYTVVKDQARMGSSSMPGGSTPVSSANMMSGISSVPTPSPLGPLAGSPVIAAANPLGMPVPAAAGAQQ
Serine/threonine-protein kinase PAK 3, sequence (O75914 whole entry): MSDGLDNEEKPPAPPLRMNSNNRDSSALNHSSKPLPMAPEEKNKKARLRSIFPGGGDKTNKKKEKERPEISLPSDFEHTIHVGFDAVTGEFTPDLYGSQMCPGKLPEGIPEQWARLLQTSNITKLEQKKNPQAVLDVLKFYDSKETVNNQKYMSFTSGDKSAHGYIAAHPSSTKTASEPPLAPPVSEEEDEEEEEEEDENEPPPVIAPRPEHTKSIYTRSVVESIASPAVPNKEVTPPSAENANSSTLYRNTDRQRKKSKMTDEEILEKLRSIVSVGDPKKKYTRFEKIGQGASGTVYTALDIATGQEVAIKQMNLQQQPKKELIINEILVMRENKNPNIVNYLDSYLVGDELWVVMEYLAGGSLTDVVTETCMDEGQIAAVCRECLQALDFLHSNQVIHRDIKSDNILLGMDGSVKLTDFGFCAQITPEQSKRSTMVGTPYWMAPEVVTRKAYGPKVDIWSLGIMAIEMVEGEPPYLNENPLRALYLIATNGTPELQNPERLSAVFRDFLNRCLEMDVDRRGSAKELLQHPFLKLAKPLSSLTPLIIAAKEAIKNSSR
Serine/threonine-protein kinase PAK 4, sequence (O96013 whole entry): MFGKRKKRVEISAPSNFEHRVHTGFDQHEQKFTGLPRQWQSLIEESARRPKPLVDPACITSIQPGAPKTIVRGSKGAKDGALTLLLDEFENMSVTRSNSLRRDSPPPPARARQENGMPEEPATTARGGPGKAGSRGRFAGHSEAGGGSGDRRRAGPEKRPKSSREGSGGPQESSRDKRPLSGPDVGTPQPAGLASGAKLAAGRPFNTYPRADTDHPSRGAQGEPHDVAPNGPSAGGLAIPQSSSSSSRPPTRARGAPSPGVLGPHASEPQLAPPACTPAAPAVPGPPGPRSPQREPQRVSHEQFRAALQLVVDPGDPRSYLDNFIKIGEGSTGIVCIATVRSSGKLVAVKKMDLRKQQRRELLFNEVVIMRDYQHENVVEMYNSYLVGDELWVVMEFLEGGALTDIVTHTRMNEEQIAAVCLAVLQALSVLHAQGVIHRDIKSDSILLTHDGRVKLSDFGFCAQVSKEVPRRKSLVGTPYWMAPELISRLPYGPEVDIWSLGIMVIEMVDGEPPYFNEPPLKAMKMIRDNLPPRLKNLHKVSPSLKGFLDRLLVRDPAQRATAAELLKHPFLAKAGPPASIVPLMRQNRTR
Tyrosine-protein kinase FRK, sequence (P42685 whole entry): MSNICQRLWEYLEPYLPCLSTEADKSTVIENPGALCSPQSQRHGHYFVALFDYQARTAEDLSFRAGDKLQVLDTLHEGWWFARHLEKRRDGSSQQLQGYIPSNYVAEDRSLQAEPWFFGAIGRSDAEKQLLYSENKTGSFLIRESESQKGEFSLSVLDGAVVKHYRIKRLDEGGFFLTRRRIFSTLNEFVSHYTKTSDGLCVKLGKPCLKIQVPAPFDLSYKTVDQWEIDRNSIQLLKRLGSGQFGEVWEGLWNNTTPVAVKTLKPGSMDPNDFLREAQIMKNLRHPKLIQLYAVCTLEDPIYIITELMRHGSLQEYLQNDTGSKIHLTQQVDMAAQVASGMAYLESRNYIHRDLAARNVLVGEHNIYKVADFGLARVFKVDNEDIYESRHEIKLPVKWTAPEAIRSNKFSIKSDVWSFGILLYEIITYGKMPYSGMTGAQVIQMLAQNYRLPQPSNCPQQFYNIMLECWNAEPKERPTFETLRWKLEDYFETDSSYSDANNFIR
Serine/threonine-protein kinase 25, sequence (O00506 whole entry): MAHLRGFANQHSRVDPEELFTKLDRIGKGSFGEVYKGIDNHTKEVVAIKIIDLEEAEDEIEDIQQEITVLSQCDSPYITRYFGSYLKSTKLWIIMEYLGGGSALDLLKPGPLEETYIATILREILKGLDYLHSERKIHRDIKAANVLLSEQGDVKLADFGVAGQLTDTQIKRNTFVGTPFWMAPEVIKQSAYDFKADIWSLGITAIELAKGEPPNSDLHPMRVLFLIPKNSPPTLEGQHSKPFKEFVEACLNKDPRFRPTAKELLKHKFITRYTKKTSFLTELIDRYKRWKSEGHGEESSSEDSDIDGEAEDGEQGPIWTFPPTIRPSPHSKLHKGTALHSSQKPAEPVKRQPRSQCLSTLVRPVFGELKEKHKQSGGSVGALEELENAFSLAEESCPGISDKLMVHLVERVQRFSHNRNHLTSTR

In the case of `FC(F)(F)c1ccc(CNc2ccc(Cc3c[nH]c4ncc(Cl)cc34)cn2)cn1` [PEXIDARTINIB], the concentration at 2555 h in [1] came out at 158 µM.
With `COc1ncc(F)cc1CNc1ccc(Cc2c[nH]c3ncc(C)cc23)c(F)n1` [PLX-5622], the result in the series with Mus musculus [2] and with Mus musculus [18] was Active. Also, the Activity in series [3] is 0.04 RPKM; in [9], 5; with Mus musculus [13], 75.956%; in [17], 0; in the series on Mus musculus [20] it was 66.975 um3; with Mus musculus [21] it was 9.38%. Further, the IC50 in series [4] was above 1000 nM; in [6], above 1000 nM; in series [8], 390 nM; in [10], above 1000 nM; in [11], above 1000 nM; in [14], above 1000 nM. The IC50 (against CDK9/cyclin T1; in series [15]; in series [16]; in [19]; at Ephrin type-A receptor 2; in series [22]) was above 1000 nM throughout. In addition, in series [5], the Vd was 2.3 L/kg. This compound also registered a clearance in [7] of 7.7 mL/min/kg. Further, the AUC(0-inf) in series [12] was 96500 ng·h/mL.
